Test results reported in ChEMBL document CHEMBL4616603, “Luciferase-based HMG-CoA reductase degradation assay for activity and selectivity profiling of oxy(lano)sterols” (Bioorg Med Chem, 2020).
Calls of active or inactive are those of the source. The rule behind the calls is not given here.

What was measured:
Assay type in all cases: cell-based
[1] = molecular target: T1, 3-hydroxy-3-methylglutaryl-coenzyme A reductase (Homo sapiens) (UniProt P04035); assay: (§1) Induction of human HMGCR-dCat-ELuc degradation expressed in HEK293 cells assessed as reduction in luciferase activity after 4 hrs by luciferase reporter assay
T1 sequence (whole entry): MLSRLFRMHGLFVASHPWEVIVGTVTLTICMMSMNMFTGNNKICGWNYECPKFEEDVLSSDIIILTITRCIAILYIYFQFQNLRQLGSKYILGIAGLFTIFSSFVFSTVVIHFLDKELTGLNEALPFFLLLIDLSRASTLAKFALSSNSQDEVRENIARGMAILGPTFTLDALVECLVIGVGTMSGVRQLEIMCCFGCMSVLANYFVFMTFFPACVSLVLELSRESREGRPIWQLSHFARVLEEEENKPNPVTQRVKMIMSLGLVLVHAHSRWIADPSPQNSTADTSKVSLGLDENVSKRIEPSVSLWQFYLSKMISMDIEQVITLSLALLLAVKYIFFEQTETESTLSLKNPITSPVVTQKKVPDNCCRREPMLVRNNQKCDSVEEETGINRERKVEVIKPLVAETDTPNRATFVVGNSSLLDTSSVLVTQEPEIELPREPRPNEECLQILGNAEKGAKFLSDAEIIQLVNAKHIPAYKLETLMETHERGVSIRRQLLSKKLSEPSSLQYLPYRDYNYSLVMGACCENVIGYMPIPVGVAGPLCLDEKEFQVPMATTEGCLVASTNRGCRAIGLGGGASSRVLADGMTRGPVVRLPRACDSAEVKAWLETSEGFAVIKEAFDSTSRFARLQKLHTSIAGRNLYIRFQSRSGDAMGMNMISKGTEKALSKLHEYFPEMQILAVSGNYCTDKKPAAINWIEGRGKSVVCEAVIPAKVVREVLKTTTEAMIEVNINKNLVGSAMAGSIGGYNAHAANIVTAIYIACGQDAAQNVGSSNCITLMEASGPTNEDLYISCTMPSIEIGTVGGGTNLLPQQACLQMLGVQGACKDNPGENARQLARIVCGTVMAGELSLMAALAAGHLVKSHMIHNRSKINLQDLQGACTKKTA
Procedure, shortened: (§2)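 HEK293 clone stably expressing HMGCR-dCat-ELuc, kept under 0.4 mg/mL G418 and picked from limiting-dilution clones. Cells exposed to compound for 4 h, then luciferase activity read as a measure of reporter protein level. Compounds came from 10 mM DMSO stocks (ethanol stock for 25HC). SD of triplicate experiments.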

[2] = molecular target: T2, Sterol regulatory element-binding protein 1 (Homo sapiens) (UniProt P36956); assay: Inhibition of SREBP (unknown origin) expressed in HEK293 cells assessed as reduction in LDLr promotor activity after 24 hrs by luciferase reporter assay
T2 sequence (whole entry): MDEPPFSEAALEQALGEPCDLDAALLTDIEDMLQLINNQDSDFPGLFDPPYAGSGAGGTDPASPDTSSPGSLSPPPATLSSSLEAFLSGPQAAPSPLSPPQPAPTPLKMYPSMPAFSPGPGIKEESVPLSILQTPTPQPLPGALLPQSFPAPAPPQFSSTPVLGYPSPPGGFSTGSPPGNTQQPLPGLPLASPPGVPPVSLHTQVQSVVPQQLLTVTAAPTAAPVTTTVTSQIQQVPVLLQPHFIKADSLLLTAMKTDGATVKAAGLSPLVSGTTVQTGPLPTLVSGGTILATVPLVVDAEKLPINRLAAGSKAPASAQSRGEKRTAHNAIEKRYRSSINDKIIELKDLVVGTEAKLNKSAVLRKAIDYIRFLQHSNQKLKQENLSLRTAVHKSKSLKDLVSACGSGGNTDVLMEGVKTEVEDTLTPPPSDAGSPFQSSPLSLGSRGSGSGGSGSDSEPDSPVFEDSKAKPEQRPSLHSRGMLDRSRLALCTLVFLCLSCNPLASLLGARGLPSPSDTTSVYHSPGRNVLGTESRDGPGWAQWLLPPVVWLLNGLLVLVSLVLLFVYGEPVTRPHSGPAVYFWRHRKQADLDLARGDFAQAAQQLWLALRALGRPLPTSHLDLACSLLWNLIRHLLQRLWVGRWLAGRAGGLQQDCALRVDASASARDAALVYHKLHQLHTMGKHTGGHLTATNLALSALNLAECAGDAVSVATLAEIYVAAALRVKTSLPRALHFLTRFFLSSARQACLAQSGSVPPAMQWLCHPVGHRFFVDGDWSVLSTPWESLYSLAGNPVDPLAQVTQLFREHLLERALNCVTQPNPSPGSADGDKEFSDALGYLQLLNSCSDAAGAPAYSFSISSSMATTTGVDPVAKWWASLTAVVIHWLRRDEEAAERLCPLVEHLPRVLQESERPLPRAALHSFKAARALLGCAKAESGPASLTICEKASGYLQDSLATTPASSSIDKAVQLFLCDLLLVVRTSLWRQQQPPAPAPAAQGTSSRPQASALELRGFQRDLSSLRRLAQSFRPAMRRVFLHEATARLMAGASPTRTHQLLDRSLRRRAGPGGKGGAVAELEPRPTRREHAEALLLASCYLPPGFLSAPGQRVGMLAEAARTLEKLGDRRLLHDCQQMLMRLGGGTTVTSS
Procedure, shortened: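 HEK293 cells transiently co-transfected with pGL4-LDLr-luciferase and pCMV-beta-galactosidase. After 24 h the medium was changed to DMEM with 10% LPDS, compounds were added, and culture continued for 24 h. Luciferase was read and normalized to beta-galactosidase activity. Mean ± SD, n = 3.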

[3] = molecular target: T1, 3-hydroxy-3-methylglutaryl-coenzyme A reductase (Homo sapiens); assay: Induction of human HMGCR-dCat-ELuc degradation expressed in HEK293 cells assessed as reduction in luciferase activity at 10 uM measured at <4 hrs by luciferase reporter assay
Procedure, shortened: (§3)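 Time-course degradation assay in the stable HMGCR-dCat-ELuc HEK293 line. Compound at 10 µM, alone or together with the VCP inhibitor CB5083 at 10 µM, for the indicated times. Reporter level read by luciferase activity.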

[4] = molecular target: T1, 3-hydroxy-3-methylglutaryl-coenzyme A reductase (Homo sapiens); assay: Induction of human HMGCR-dCat-ELuc degradation expressed in HEK293 cells assessed as reduction in luciferase activity at 10 uM measured at <4 hrs in presence of VCP inhibitor CB5083 by luciferase reporter assay; procedure, shortened: as §3
[5] = molecular target: T3, 3-hydroxy-3-methylglutaryl-coenzyme A reductase (Homo sapiens, UniProt P04035); assay: as §1; procedure, shortened: as §2
T3 sequence (P04035 whole entry): T1 sequence (whole entry)

[6] = molecular target: T1, 3-hydroxy-3-methylglutaryl-coenzyme A reductase (Homo sapiens); assay: Induction of human HMGCR-dCat-ELuc degradation expressed in HEK293 cells assessed as reduction in luciferase activity after 8 hrs by luciferase reporter assay
Procedure, shortened: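 Stable HMGCR-dCat-ELuc HEK293 clone (G418 0.4 mg/mL selection) treated for 8 h, then assayed for luciferase activity. In some runs, cells were co-treated with the SQS inhibitor TAK-475 at 10 µM. Mean and SD from biological replicates (n = 4 or 8).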

[7] = molecular target: T1, 3-hydroxy-3-methylglutaryl-coenzyme A reductase (Homo sapiens); assay: Induction of human HMGCR-dCat-ELuc degradation expressed in HEK293 cells assessed as reduction in luciferase activity measured after 8 hrs by luciferase reporter assay
Procedure, shortened: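 Stable HEK293 clone expressing HMGCR-dCat-ELuc, selected with 0.4 mg/mL G418 and isolated by limiting dilution. Cells were given graded compound concentrations without TAK-475 for 8 h. HMGCR-dCat-ELuc level was read as luciferase activity. Data are mean and SD.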

[8] = molecular target: T1, 3-hydroxy-3-methylglutaryl-coenzyme A reductase (Homo sapiens); assay: Induction of human HMGCR-dCat-ELuc degradation expressed in HEK293 cells assessed as reduction in luciferase activity measured after 8 hrs in presence of SQS inhibitor TAK-475 by luciferase reporter assay
Procedure, shortened: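 Stable HEK293 HMGCR-dCat-ELuc clone (G418-selected, single clone) was given graded compound concentrations together with 10 µM TAK-475 (SQS inhibitor) for 8 h. The read-out was luciferase activity. Data are mean and SD of biological replicates, n = 4.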

SMILES | Activity [1] | inhibition [2] | other results
CC(C)CCC[C@@H](C)[C@H]1CC[C@H]2[C@@H]3C[C@@H](O)[C@@]4(O)C[C@@H](O)CC[C@]4(C)[C@H]3CC[C@]12C | Active | inactive | –
CC(C)OP(=O)(OC(C)C)C(Cc1cc(C(C)(C)C)c(O)c(C(C)(C)C)c1)P(=O)(OC(C)C)OC(C)C [APOMINE] | Dose-dependent effect | inactive | Activity [3]: Active; Activity [4]: inactive; EC50 [5]: 470 nM
COc1cccc([C@H]2O[C@H](CC(=O)N3CCC(CC(=O)O)CC3)C(=O)N(CC(C)(C)COC(C)=O)c3ccc(Cl)cc32)c1OC | – | – | Activity [6]: inactive
C[C@H](CCCC(C)(C)O)[C@H]1CC[C@H]2[C@@H]3CC=C4C[C@@H](O)CC[C@]4(C)[C@H]3CC[C@]12C | Dose-dependent effect | Active | EC50 [5]: 630 nM
CC(C)CCC[C@@H](C)[C@H]1CC[C@@]2(C)C3=C(CC[C@]12C)[C@@]1(C)CC[C@H](O)C(C)(C)[C@@H]1CC3 | inactive | inactive | –
CC(C)CCC[C@@H](C)[C@H]1CC[C@@]2(C)C3=C(C(=O)C[C@]12C)[C@@]1(C)CC[C@H](O)C(C)(C)[C@@H]1CC3=O | Active | inactive | –
C[C@H](CCCC(C)(C)O)[C@H]1CC[C@H]2[C@@H]3CCC4=CC(=O)CC[C@]4(C)[C@H]3CC[C@]12C | inactive | Active | –
CC(C)CCC[C@@H](C)[C@H]1CC[C@H]2[C@@H]3CC=C4C(C)(C)[C@@H](O)CC[C@]4(C)[C@H]3CC[C@]12C | inactive | inactive | –
C[C@H](CCCO)[C@H]1CC[C@@]2(C)C3=C(CC[C@]12C)[C@@]1(C)CC[C@H](O)C(C)(C)[C@@H]1CC3 | Active | inactive | –
C[C@H](CCCC(C)(C)O)[C@H]1CC[C@@]2(C)C3=C(CC[C@]12C)[C@@]1(C)CC[C@H](O)C(C)(C)[C@@H]1CC3 | Active | Active | –
C[C@H](CCC1OC1(C)C)[C@H]1CC[C@@]2(C)C3=C(CC[C@]12C)[C@@]1(C)CC[C@H](O)C(C)(C)[C@@H]1CC3 (stereo partly drawn) | Active | Active | –
C[C@H](CCCC(C)(C)O)[C@H]1CC[C@H]2[C@@H]3C[C@@H](O)[C@@]4(O)C[C@@H](O)CC[C@]4(C)[C@H]3CC[C@]12C | Active | inactive | –
CC(C)CCC[C@@H](C)[C@H]1CC[C@H]2[C@@H]3CC=C4C[C@@H](O)CC[C@]4(CO)[C@H]3CC[C@]12C | inactive | inactive | –
CC(=O)N1CCN(c2ccc(OCC3COC(Cn4ccnc4)(c4ccc(Cl)cc4Cl)O3)cc2)CC1 (stereo not drawn) | – | – | Activity [7]: Dose-dependent effect; Activity [8]: inactive
C[C@H](CCC(O)C(C)(C)O)[C@H]1CC[C@@]2(C)C3=C(CC[C@]12C)[C@@]1(C)CC[C@H](O)C(C)(C)[C@@H]1CC3 (stereo partly drawn) | Active | Active | –
